Reference: ChEMBL document CHEMBL5724801, “EUbOPEN Chemogenomics Library - Multiplex” (2024)
Values joined by “and” are separate entries in the source; they are usually repeats but may differ in a detail not shown here. Equal entries are not always repeated.

The compounds below were run on HEK-293T (assay: Multiplex assay against HEK293T). Settings: human, 12 h, 1 µM, compound concentration 1 uM.
Assay type: toxicity, cell-based
Method in brief: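 Hoechst33342, BioTracker Green Microtubule Cytoskeleton Dye, MitoTracker Red and Annexin V Alexa Fluor 680 were added to live cells at seeding, and imaging on a CQ1 microscope at 37°C and 5% CO2 followed compound addition. Gating by CellPathfinder machine learning separated cells into Hoechst high-intensity objects or normal cells, then normal cells into healthy, pyknosed or fragmented nuclei, then pyknosed cells into mitotic or apoptotic. Per cents of healthy-nucleus cells are reported for the tubulin, mitochondrial-mass and membrane-permeability phenotypes.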

Q: Which “Population Apoptotic (%)” value does the source give for `COc1cc2ncnc(Nc3ccc(Oc4ccccc4)cc3C)c2cc1OC.Cl` here?
A: 9.24% and 8.93%

Q: And the “Population Fragmented Nuclei (%)” value?
A: 2.79% and 1.37%

Q: What about the “Population Healthy Nuclei (%)” value of the same compound?
A: 50.51% and 21.92%

Q: What about the “Population Hoechst High Intensity Objects (%)” value of the same compound?
A: 0%

Q: What about the “Population Membrane Permeable-Phenotype (%)” value of the same compound?
A: 1.51% and 0%

Q: What about the “Population Mitochondria Different-Phenotype (%)” value of the same compound?
A: 24.62% and 9.38%

Q: What about the “Population Mitotic Cells (%)” value of the same compound?
A: 90.76% and 91.07%

Q: And the “Population Normal (%)” value?
A: 100%

Q: What about the “Population Pyknosed Nuclei (%)” value of the same compound?
A: 46.7% and 76.71%

Q: And the “Population Tubulin-Different-Phenotype (%)” value?
A: 6.53% and 18.75%

Q: And the “Total Cell Count” value?
A: 394 and 146

Q: Which results are given for `Cl.NCCc1ccc(O)c(O)c1` [DOPAMINE HYDROCHLORIDE]?
A: Population Apoptotic (%): 31% and 54%; Population Fragmented Nuclei (%): 6% and 7%; Population Healthy Nuclei (%): 77% and 78%; Population Hoechst High Intensity Objects (%): 10% and 6%; Population Membrane Permeable-Phenotype (%): 0%; Population Mitochondria Different-Phenotype (%): 54% and 58%; Population Mitotic Cells (%): 68% and 46%; Population Normal (%): 89% and 93%; Population Pyknosed Nuclei (%): 16% and 14%; Population Tubulin-Different-Phenotype (%): 36% and 18%; Total Cell Count: 324 and 372

Same assay, conditions: human, 12 h, 10 µM, compound concentration 10 uM

Q: `COc1cc2ncnc(Nc3ccc(Oc4ccccc4)cc3C)c2cc1OC.Cl` was tested. Which “Population Apoptotic (%)” value did it give?
A: 10.53% and 18.75%

Q: And the “Population Fragmented Nuclei (%)” value?
A: 1.92% and 2.05%

Q: And the “Population Hoechst High Intensity Objects (%)” value?
A: 0%

Q: And the “Population Membrane Permeable-Phenotype (%)” value?
A: 0.6% and 0%

Q: And the “Population Mitochondria Different-Phenotype (%)” value?
A: 17.86% and 20%

Q: What about the “Population Mitotic Cells (%)” value of the same compound?
A: 89.47% and 81.25%

Q: And the “Population Normal (%)” value?
A: 100%

Q: And the “Population Pyknosed Nuclei (%)” value?
A: 52.05% and 87.67%

Q: And the “Total Cell Count” value?
A: 365 and 146

Q: What does the source list for `Cl.NCCc1ccc(O)c(O)c1` [DOPAMINE HYDROCHLORIDE]?
A: Population Apoptotic (%): 46% and 37%; Population Fragmented Nuclei (%): 5%; Population Healthy Nuclei (%): 77% and 83%; Population Hoechst High Intensity Objects (%): 6% and 5%; Population Membrane Permeable-Phenotype (%): 0%; Population Mitochondria Different-Phenotype (%): 57% and 51%; Population Mitotic Cells (%): 53% and 62%; Population Normal (%): 93% and 94%; Population Pyknosed Nuclei (%): 17% and 11%; Population Tubulin-Different-Phenotype (%): 43% and 23%; Total Cell Count: 344 and 413

Same assay, conditions: human, 24 h, 1 µM, compound concentration 1 uM

Q: `COc1cc2ncnc(Nc3ccc(Oc4ccccc4)cc3C)c2cc1OC.Cl` was tested. Which “Population Apoptotic (%)” value did it give?
A: 18.7% and 16.84%

Q: What about the “Population Fragmented Nuclei (%)” value of the same compound?
A: 0.78% and 1.86%

Q: And the “Population Healthy Nuclei (%)” value?
A: 80.12% and 39.13%

Q: What about the “Population Hoechst High Intensity Objects (%)” value of the same compound?
A: 0%

Q: What about the “Population Membrane Permeable-Phenotype (%)” value of the same compound?
A: 2.13% and 1.59%

Q: What about the “Population Mitochondria Different-Phenotype (%)” value of the same compound?
A: 8.53% and 7.94%

Q: What about the “Population Mitotic Cells (%)” value of the same compound?
A: 81.3% and 83.16%

Q: What about the “Population Normal (%)” value of the same compound?
A: 100%

Q: And the “Population Tubulin-Different-Phenotype (%)” value?
A: 10.85% and 3.17%

Q: Which results are given for `Cl.NCCc1ccc(O)c(O)c1` [DOPAMINE HYDROCHLORIDE]?
A: Population Apoptotic (%): 44% and 20%; Population Fragmented Nuclei (%): 9% and 8%; Population Healthy Nuclei (%): 76% and 85%; Population Hoechst High Intensity Objects (%): 4% and 5%; Population Membrane Permeable-Phenotype (%): 1% and 0%; Population Mitochondria Different-Phenotype (%): 40% and 46%; Population Mitotic Cells (%): 55% and 79%; Population Normal (%): 95% and 94%; Population Pyknosed Nuclei (%): 13% and 5%; Population Tubulin-Different-Phenotype (%): 19% and 11%; Total Cell Count: 451 and 478

Same assay, conditions: human, 24 h, 10 µM, compound concentration 10 uM

Q: What does the source list for `COc1cc2ncnc(Nc3ccc(Oc4ccccc4)cc3C)c2cc1OC.Cl`?
A: Population Apoptotic (%): 30.37% and 35.11%; Population Fragmented Nuclei (%): 2.24% and 2.6%; Population Hoechst High Intensity Objects (%): 0.22% and 0%; Population Membrane Permeable-Phenotype (%): 0.66% and 0%; Population Mitochondria Different-Phenotype (%): 13.58% and 21.05%; Population Mitotic Cells (%): 69.63% and 64.89%; Population Normal (%): 99.78% and 100%; Population Pyknosed Nuclei (%): 30.2% and 85.06%; Total Cell Count: 448 and 154

Q: Which “Population Apoptotic (%)” value does the source give for `Cl.NCCc1ccc(O)c(O)c1` [DOPAMINE HYDROCHLORIDE] here?
A: 39% and 38%

Q: What about the “Population Fragmented Nuclei (%)” value of the same compound?
A: 7% and 9%

Q: And the “Population Healthy Nuclei (%)” value?
A: 79% and 83%

Q: What about the “Population Hoechst High Intensity Objects (%)” value of the same compound?
A: 5%

Q: And the “Population Membrane Permeable-Phenotype (%)” value?
A: 0%

Q: What about the “Population Mitochondria Different-Phenotype (%)” value of the same compound?
A: 36% and 40%

Q: And the “Population Mitotic Cells (%)” value?
A: 60% and 61%

Q: What about the “Population Normal (%)” value of the same compound?
A: 94%

Q: What about the “Population Pyknosed Nuclei (%)” value of the same compound?
A: 12% and 7%

Q: And the “Population Tubulin-Different-Phenotype (%)” value?
A: 23% and 15%

Q: And the “Total Cell Count” value?
A: 393 and 533

Same assay, conditions: human, 48 h, 1 µM, compound concentration 1 uM

Q: How did the “Population Fragmented Nuclei (%)” value turn out when `COc1cc2ncnc(Nc3ccc(Oc4ccccc4)cc3C)c2cc1OC.Cl` was run?
A: 2.53% and 2.04%

Q: What about the “Population Healthy Nuclei (%)” value of the same compound?
A: 85.42% and 68.88%

Q: What about the “Population Hoechst High Intensity Objects (%)” value of the same compound?
A: 0.14% and 0%

Q: What about the “Population Membrane Permeable-Phenotype (%)” value of the same compound?
A: 4.9% and 2.96%

Q: What about the “Population Mitochondria Different-Phenotype (%)” value of the same compound?
A: 14.29% and 17.78%

Q: And the “Population Mitotic Cells (%)” value?
A: 92.22% and 73.68%

Q: What about the “Population Normal (%)” value of the same compound?
A: 99.86% and 100%

Q: And the “Population Pyknosed Nuclei (%)” value?
A: 12.06% and 29.08%

Q: Which “Population Apoptotic (%)” value does the source give for `Cl.NCCc1ccc(O)c(O)c1` [DOPAMINE HYDROCHLORIDE] here?
A: 19% and 23%

Q: And the “Population Fragmented Nuclei (%)” value?
A: 14% and 10%

Q: And the “Population Healthy Nuclei (%)” value?
A: 78% and 81%

Q: And the “Population Hoechst High Intensity Objects (%)” value?
A: 4%

Q: And the “Population Membrane Permeable-Phenotype (%)” value?
A: 1% and 0%

Q: What about the “Population Mitochondria Different-Phenotype (%)” value of the same compound?
A: 23% and 20%

Q: What about the “Population Mitotic Cells (%)” value of the same compound?
A: 80% and 76%

Q: What about the “Population Normal (%)” value of the same compound?
A: 95%

Q: And the “Population Pyknosed Nuclei (%)” value?
A: 7%

Q: What about the “Population Tubulin-Different-Phenotype (%)” value of the same compound?
A: 14% and 7%

Q: What about the “Total Cell Count” value of the same compound?
A: 785 and 638

Same assay, conditions: human, 48 h, 10 µM, compound concentration 10 uM

Q: Which results are given for `COc1cc2ncnc(Nc3ccc(Oc4ccccc4)cc3C)c2cc1OC.Cl`?
A: Population Apoptotic (%): 20.37% and 26.73%; Population Fragmented Nuclei (%): 1.69% and 2.03%; Population Healthy Nuclei (%): 77.27% and 46.7%; Population Hoechst High Intensity Objects (%): 0%; Population Membrane Permeable-Phenotype (%): 2.35% and 1.09%; Population Mitochondria Different-Phenotype (%): 53.61% and 47.83%; Population Mitotic Cells (%): 79.63% and 73.27%; Population Normal (%): 100%; Population Pyknosed Nuclei (%): 21.04% and 51.27%

Q: Which “Population Apoptotic (%)” value does the source give for `Cl.NCCc1ccc(O)c(O)c1` [DOPAMINE HYDROCHLORIDE] here?
A: 30% and 17%

Q: And the “Population Fragmented Nuclei (%)” value?
A: 14% and 12%

Q: What about the “Population Healthy Nuclei (%)” value of the same compound?
A: 79% and 83%

Q: What about the “Population Hoechst High Intensity Objects (%)” value of the same compound?
A: 3% and 1%

Q: What about the “Population Membrane Permeable-Phenotype (%)” value of the same compound?
A: 0%

Q: And the “Population Mitochondria Different-Phenotype (%)” value?
A: 24% and 17%

Q: What about the “Population Mitotic Cells (%)” value of the same compound?
A: 70% and 82%

Q: And the “Population Normal (%)” value?
A: 96% and 98%

Q: What about the “Population Pyknosed Nuclei (%)” value of the same compound?
A: 6% and 4%

Q: What about the “Population Tubulin-Different-Phenotype (%)” value of the same compound?
A: 13% and 7%

Q: What about the “Total Cell Count” value of the same compound?
A: 660 and 859
